Published values collected from several papers.
Compare with care: the assays were run in different laboratories.
Target: Histamine H1 receptor (HRH1, Homo sapiens, UniProt P35367)
Method: radioligand

Structure (SMILES)	assay	conditions	Ki [nM]
CN1CCN(C2c3ccccc3C=Cc3ccccc32)CC1	cell-free assay	–	2
O=C1NC(c2ccccc2)(c2ccccc2)C(=O)N1CCCN1CCCCC1	ligand displacement	cell membranes	6310
O=C1CCCc2cc(OCCCN3CCCCC3)ccc21	ligand displacement	cell membranes	3470
CN(C)CCOC1c2ccccc2C=Cc2ccccc21	cell-free assay	–	0.316
CNc1nc2cc(OCCCCN3CCC(c4cccc(Cl)c4Cl)CC3)ccc2s1	ligand displacement	–	28
CN(C)c1ccc(/C=C/C=C2\CCc3cc(OCCCN4CCCCC4)ccc3C2=O)cc1	ligand displacement	cell membranes	881
N#Cc1cc(Cn2c(N3CCCC3)nc3ccccc32)ccc1F	cell-free assay	–	2570
CC(C)c1nc2cc(OCCCCN3CCN(c4cccc5c4OCCO5)CC3)ccc2s1	ligand displacement	–	52
CN(C)CCOC1c2ccccc2CCc2ccccc21	cell-free assay	–	1.26
CN(C)c1ccc(/C=C/C=C2\CCc3cc(OCc4ccc(OCCCN5CCCCC5)cc4)ccc3C2=O)cc1	ligand displacement	cell membranes	1370
CN1CCC(C2c3ccccc3CCc3ccccc32)CC1	cell-free assay	–	0.631
Clc1ccc(CCCOCCCN2CCCCC2)cc1	ligand displacement	cell membranes	> 10000
CCCCCCCNCCCc1ccc([N+](=O)[O-])cc1	ligand displacement	–	9200
CN(C)c1ccc(/C=C2\CCc3ccc(OCCCN4CCCCC4)cc3C2=O)cc1	ligand displacement	cell membranes	2140
